Assay results: ChEMBL document CHEMBL5390270, “Synthesis, anti-inflammatory activity, inverse molecular docking, and acid dissociation constants of new naphthoquinone-thiazole hybrids” (Bioorg Med Chem, 2023)
Active and inactive are the calls of the source. No cut-off for these calls is given here.

Legend:
Assay type in all cases: functional, cell-based
[1] = tested on: J774.2; experiment: Antiproliferative activity against LPS-stimulated mouse J774.2 cells assessed as reduction in cell viability at 1 to 5 ug/mL incubated for 1 day by trypan blue staining analysis; conditions: dose 1-5 µg/ml
Method in brief: (§1)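 J774.2 macrophages in RPMI 1640 with 10 % FBS, antibiotics and sodium pyruvate, 37 °C, 5 % CO₂. Cells were exposed for 1 day to molecules at 1, 2 and 5 µg/mL with or without LPS, with SA at 5 µg/mL as control. Supernatants were removed, cells washed in PBS, then counted with trypan blue to give viability. N = 3.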

[2] = tested on: J774.2; experiment: Antiinflammatory activity in LPS-stimulated mouse J774.2 cells assessed as reduction in TNF-alpha level at 1 to 5 ug/mL incubated for 12 hrs by ELISA analysis; conditions: dose 1-5 µg/ml, time 24.0 hrs, in the assay text read “24 hrs” for “12 hrs”
Method in brief: (§2)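 J774.2 macrophages in RPMI 1640 with 10 % FBS, 1 % penicillin/streptomycin and sodium pyruvate, 24-well plates, 37 °C, 5 % CO₂. Cells were stimulated for 1 day with test molecules at 1, 2 and 5 µg/mL plus LPS. SA at 5 µg/mL served as control. Supernatant TNF-α or IL6 was read by sandwich ELISA: biotin-antibody, streptavidin-HRP, TMB, absorbance at 450 nm. N = 3.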

[3] = tested on: J774.2; experiment: Antiinflammatory activity in mouse J774.2 cells assessed as reduction in IL-6 production at 1 to 5 ug/mL […] by ELISA analysis; conditions: dose 1-5 µg/ml
Method in brief: (§3)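 J774.2 macrophages were cultured in RPMI 1640 with 10 % FBS, antibiotics and sodium pyruvate at 37 °C, 5 % CO₂. Cells received molecules at 1, 2 and 5 µg/mL for 1 day without LPS. Supernatant TNF-α or IL6 was quantified by sandwich ELISA with TMB read-out at 450 nm. N = 3.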

[4] = tested on: J774.2; experiment: Antiproliferative activity against LPS-stimulated mouse J774.2 cells assessed as reduction in cell viability at 1 to 5 ug/mL incubated for 1 day in presence of LPS by trypan blue staining analysis; conditions: dose 1-5 µg/ml; method in brief: as §1
[5] = tested on: J774.2; experiment: Antiinflammatory activity in mouse J774.2 cells assessed as reduction in TNF-alpha level at 1 to 5 ug/mL […] by ELISA analysis; conditions: dose 1-5 µg/ml; method in brief: as §3
[6] = tested on: J774.2; experiment: Antiinflammatory activity in LPS-stimulated mouse J774.2 cells assessed as reduction IL-6 production at 5 ug/mL […] by ELISA analysis; conditions: dose 5.0 µg/ml; method in brief: as §2
[7] = tested on: J774.2; experiment: Antiinflammatory activity in LPS-stimulated mouse J774.2 cells assessed as reduction in TNF-alpha level at 5 ug/mL incubated for 12 hrs by ELISA analysis; conditions: dose 5.0 µg/ml, time 24.0 hrs, in the assay text read “24 hrs” for “12 hrs”; method in brief: as §2
[8] = tested on: J774.2; experiment: Antiinflammatory activity in LPS-stimulated mouse J774.2 cells assessed as reduction in IL-6 production at 2 to 5 ug/ml […] by ELISA analysis; conditions: dose 2-5 µg/ml; method in brief: as §2
[9] = tested on: J774.2; experiment: Antiinflammatory activity in LPS-stimulated mouse J774.2 cells assessed as reduction in IL-6 production at 1 to 5 ug/ml […] by ELISA analysis; conditions: dose 1-5 µg/ml; method in brief: as §2
[10] = tested on: J774.2; experiment: Antiinflammatory activity in LPS-stimulated mouse J774.2 cells assessed as reduction in IL-6 production at 1 ug/ml incubated for […] by ELISA analysis; conditions: dose 1.0 µg/ml; method in brief: as §2
[11] = tested on: J774.2; experiment: Antiinflammatory activity in LPS-stimulated mouse J774.2 cells assessed as reduction IL-6 production at 2 to 5 ug/mL incubated for […] by ELISA analysis; conditions: dose 2-5 µg/ml; method in brief: as §2
[12] = tested on: J774.2; experiment: Antiinflammatory activity in LPS-stimulated mouse J774.2 cells assessed as reduction in TNF-alpha level at 1 to 2 ug/mL […] by ELISA analysis; conditions: dose 1-2 µg/ml; method in brief: as §2

Row | SMILES | Activity [1] | Activity [2] | Activity [3] | Activity [4] | Activity [5] | Activity [6] | Activity [7] | Activity [8] | Activity [9] | Activity [10] | Activity [11] | Activity [12]
1 | NC1=C(n2c(-c3ccc(Cl)cc3)cs/c2=N\C(=O)c2ccc([N+](=O)[O-])cc2)C(=O)c2ccccc2C1=O | inactive | Active | inactive | inactive | inactive | – | – | – | – | – | – | –
2 | NC1=C(n2c(-c3ccc(F)cc3)cs/c2=N\C(=O)c2cccc([N+](=O)[O-])c2)C(=O)c2ccccc2C1=O | inactive | – | inactive | inactive | inactive | – | – | – | – | – | – | –
3 | NC1=C(n2c(-c3ccc(Br)cc3)cs/c2=N\C(=O)c2ccc(Cl)c([N+](=O)[O-])c2)C(=O)c2ccccc2C1=O | inactive | – | inactive | inactive | inactive | Active | – | – | – | – | – | –
4 | NC1=C(n2c(-c3ccc(F)cc3)cs/c2=N\C(=O)c2ccc([N+](=O)[O-])cc2)C(=O)c2ccccc2C1=O | inactive | Active | inactive | inactive | inactive | – | – | – | – | – | – | –
5 | NC1=C(n2c(-c3ccc(Cl)cc3)cs/c2=N\C(=O)c2cccc([N+](=O)[O-])c2)C(=O)c2ccccc2C1=O | inactive | – | inactive | inactive | inactive | – | Active | Active | – | – | – | –
6 | NC1=C(n2c(-c3ccccc3)cs/c2=N\C(=O)c2ccc(Cl)c([N+](=O)[O-])c2)C(=O)c2ccccc2C1=O | inactive | – | inactive | inactive | inactive | – | – | – | Active | – | – | –
7 | NC1=C(n2c(-c3ccc(Br)cc3)cs/c2=N\C(=O)c2ccc([N+](=O)[O-])cc2)C(=O)c2ccccc2C1=O | inactive | Active | inactive | inactive | inactive | – | – | – | – | – | – | –
8 | NC1=C(n2c(-c3ccc(Br)cc3)cs/c2=N\C(=O)c2cccc([N+](=O)[O-])c2)C(=O)c2ccccc2C1=O | inactive | – | inactive | inactive | inactive | – | – | – | Active | – | – | –
9 | NC1=C(n2c(-c3ccccc3)cs/c2=N\C(=O)c2ccc([N+](=O)[O-])cc2)C(=O)c2ccccc2C1=O | inactive | inactive | inactive | inactive | inactive | – | – | – | – | – | – | –
10 | NC1=C(n2c(-c3ccc(F)cc3)cs/c2=N\C(=O)c2ccc(Cl)c([N+](=O)[O-])c2)C(=O)c2ccccc2C1=O | inactive | – | inactive | inactive | inactive | – | – | – | – | – | – | –
11 | NC1=C(n2c(-c3ccc(Cl)cc3)cs/c2=N\C(=O)c2ccc(Cl)c([N+](=O)[O-])c2)C(=O)c2ccccc2C1=O | inactive | – | inactive | inactive | inactive | – | – | – | – | inactive | Active | –
12 | NC1=C(n2c(-c3ccccc3)cs/c2=N\C(=O)c2cccc([N+](=O)[O-])c2)C(=O)c2ccccc2C1=O | inactive | – | inactive | inactive | inactive | – | Active | – | – | – | – | inactive
